According to publication PMC6336391 (Journal of the American Chemical Society, 2018):
“And” between values parts separate entries of the source, which are not always exact repeats. Equal entries are not always repeated. Where two headings read alike, the source gives them in different places. Blank lines part the entries; values can stand above or below the compound they belong to.

Tests used:
HUVECs = test: MTT cytotoxicity in normal human cells; type: cell-based; conditions: up to 100 μM
bovine serum albumin [1] = molecular target: T1, bovine serum albumin (Bos taurus, UniProt P02769); test: Bovine serum albumin binding by tryptophan fluorescence quenching
[2] = test system: RAW 264.7 murine macrophage cells; test: MTT cytotoxicity in RAW 264.7 cells with added BSA; type: cell-based
How it was run: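 MTT viability assay in murine RAW 264.7 macrophages with added bovine serum albumin. Test compounds were screened under both non-illuminated and illuminated conditions.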

A549 cells = test: MTT toxicity in A549 cells with added BSA; type: cell-based, human; conditions: BSA 0.6 mM
How it was run: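 MTT viability assay in human A549 alveolar adenocarcinoma cells with added BSA (0.6 mM). Test compounds were tested under non-illuminated and illuminated conditions. Percent viability was plotted against concentration. IC50 was fitted by four-parameter nonlinear regression, only where viability fell by at least 50%.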

TNF-α [3] = test: Suppression of LPS-induced TNF-α production in RAW 264.7 cells; type: cell-based, murine; conditions: BSA 0.6 mM; for effect on TNF-α: LPS 1 μg/mL
How it was run: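 RAW 264.7 murine macrophages with added BSA (0.6 mM) and test compound, kept either illuminated or dark. Plates were then treated with LPS (1 μg/mL final) for 1 h. TNF-α in each well's supernatant was measured by commercial ELISA. Means ± SEM from three independent experiments. Two-way ANOVA with Tukey post hoc tests against the LPS control and illuminated versus dark.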

bovine serum albumin [4] = molecular target: T1, bovine serum albumin; conditions: 22 °C, cited from earlier work
TNF-α [5] = conditions: RAW 264.7 murine macrophages; cited from earlier work
[6] = read-out: IC50 RAW 264.7, non-illuminated
[7] = read-out: IC50 A549, non-illuminated

T1 sequence (P02769 25-607): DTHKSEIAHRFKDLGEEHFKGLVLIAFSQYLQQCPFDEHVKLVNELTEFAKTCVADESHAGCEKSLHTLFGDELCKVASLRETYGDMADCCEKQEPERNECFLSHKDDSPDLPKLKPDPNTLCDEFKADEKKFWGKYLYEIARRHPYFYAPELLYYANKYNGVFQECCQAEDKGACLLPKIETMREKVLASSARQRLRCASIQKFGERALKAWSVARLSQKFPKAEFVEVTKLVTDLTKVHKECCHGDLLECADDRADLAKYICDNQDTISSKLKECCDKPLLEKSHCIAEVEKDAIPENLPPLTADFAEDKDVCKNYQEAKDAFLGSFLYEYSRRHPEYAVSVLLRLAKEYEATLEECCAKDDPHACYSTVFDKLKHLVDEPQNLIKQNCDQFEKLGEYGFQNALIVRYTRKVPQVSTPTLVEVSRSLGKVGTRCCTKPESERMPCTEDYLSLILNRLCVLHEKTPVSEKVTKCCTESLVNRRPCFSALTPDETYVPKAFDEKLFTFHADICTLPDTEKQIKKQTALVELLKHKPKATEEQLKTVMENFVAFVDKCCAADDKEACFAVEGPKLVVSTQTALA

- KSV (binding constant with BSA) (bovine serum albumin [1]; 22 °C, 4% DMSO:Tris buffer pH 7.4, 0.1 M NaCl): 2.9e+06 M⁻¹
- Ka (ibuprofen) (bovine serum albumin [1]; 22 °C, in the presence of ibuprofen (Site II)): 980000 M⁻¹
- Ka (warfarin) (bovine serum albumin [1]; 22 °C, in the presence of warfarin (Site I)): 610000 M⁻¹
- fold stronger binding to BSA than Flav-1 (bovine serum albumin [1]; relative to Flav-1): approximately 900 fold
Compound: 3-hydroxybenzo[g]quinolone [Compound 1]
- cell viability (HUVECs): greater than 50%
- IC50 [2, 6]: 40.2 ± 1.44 µM
- IC50 (A549 cells; [7]): > 100 µM
- TNF-α level (TNF-α [3]; 80 nM, illuminated (blue LED array, 1 hr), LPS 1 μg/mL 1 h): almost completely suppressed
- effect on TNF-α (TNF-α [3]; non-illuminated): dose-dependent decrease

Compound: O=c1c(O)c(-c2ccccc2)oc2cc3ccccc3cc12 [Flav-1, 3-hydroxybenzo[g]flavone, reference compound]
- Ka (ibuprofen) (bovine serum albumin [4]; in the presence of ibuprofen): 2600 M⁻¹
- Ka (warfarin) (bovine serum albumin [4]; in the presence of warfarin): 360 M⁻¹
- cell viability (HUVECs): greater than 50%
- IC50 RAW 264.7 ([2]; non-illuminated): nontoxic
- IC50 [2, 6]: > 100 µM
- IC50 (A549 cells; [7]): 82 µM and 81.9 µM

Compound: BSA-Ru(CO)2 conjugate: adduct formed by albumin binding of CORM-3
- concentration at which effects on TNF-α expression start (TNF-α [5]): 4.5 µM

Compound: NCC(=O)O.[C-]#[O+].[C-]#[O+].[C-]#[O+].[Cl][Ru] [CORM-3]
- concentration at which effects on TNF-α expression start (TNF-α [5]): 10 µM

Compound: O=C(Nc1cc2ccccc2cc1C(=O)O)c1ccccc1 [Compound 3, 3-(benzoylamino)-2-naphthalenecarboxylic acid]
- IC50 ([2]; Mus musculus, RAW264.7, read-out: IC50 RAW 264.7, non-illuminated): > 100 µM
- IC50 [2, 6]: > 100 µM
- IC50 (A549 cells; Homo sapiens, A549, read-out: IC50 A549, non-illuminated): > 100 µM
- IC50 (A549 cells; [7]): > 100 µM
- IC50 A549 (illuminated) (A549 cells; visible light illumination (in situ CO release)): non-toxic
- effect on TNF-α (TNF-α [3]; illuminated): lack of any effect
